Assay results reported in ChEMBL document CHEMBL2424521, “Long-lasting inhibition of EGFR autophosphorylation in A549 tumor cells by intracellular accumulation of non-covalent inhibitors” (Bioorg Med Chem Lett, 2013).
Active and inactive are the calls of the source. No cut-off for these calls is given here.

Tests used:
A549 [1] = assay: Cellular uptake in human A549 cells incubated for 1 hr followed by compound washout measured at 1 hr by HPLC-MS/MS analysis; assay type: ADME, cell-based; settings: a549, 1 h
Outline: (§1)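 A549 cells (wild-type EGFR) exposed to 1 µM extracellular compound for 1 h; intracellular content quantified by HPLC-ESI-MS/MS immediately after or 8 h after removal of compound (drug-free incubation) as pmol/mg protein; converted to µM using average cell volume per mg protein estimated from equilibrium distribution of 3-O-methyl-D-[1-³H]glucose in A549 cells.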

[2] = Stability of the compound in human A549 cell lysates up to 24 hrs in presence of cysteine; assay type: physicochemical; settings: a549, 24 h
Outline: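 Compound incubated with A549 cell lysate plus molar excess of cysteine as trapping reagent; cysteine conjugate formation monitored by HPLC–MS for up to 24 h.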

A549 [3] = assay: Cellular uptake in human A549 cells incubated for 1 hr followed by compound washout measured after 8 hrs by HPLC-MS/MS analysis; assay type: ADME, cell-based; settings: a549, 1 h; outline: as §1
[4] = Percentage unbound in human A549 cells at 1 uM after 4 hrs by equilibrium dialysis method; assay type: ADME, cell-based
[5] = biological target: T1, Epidermal growth factor receptor (Homo sapiens, UniProt P00533); assay: Inhibition of wild type EGFR autophosphorylation in human A549 cells incubated for 1 hr followed by compound washout measured after 8 hrs by Western blot analysis; assay type: cell-based
[6] = biological target: T1, Epidermal growth factor receptor; assay: Inhibition of wild type EGFR autophosphorylation in human A549 cells incubated for 1 hr followed by compound washout measured at 1 hr by Western blot analysis; assay type: cell-based
[7] = biological target: T1, Epidermal growth factor receptor; settings: A549, at 1 µM
[8] = biological target: T1, Epidermal growth factor receptor; assay: Inhibition of wild type EGFR autophosphorylation in human A549 cells at 1 uM incubated for 1 hr followed by compound washout measured after 8 hrs by Western blot analysis; assay type: cell-based
Outline: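 A549 cells expressing wild-type EGFR treated 1 h with inhibitor at 1 µM, then washed with drug-free medium; EGFR autophosphorylation in intact cells read by Western blot 8 h after compound removal; percent inhibition as mean of at least two independent experiments ± SEM.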

[9] = biological target: T1, Epidermal growth factor receptor
[10] = biological target: T1, Epidermal growth factor receptor; settings: at 1 µM

T1 sequence (P00533 whole entry): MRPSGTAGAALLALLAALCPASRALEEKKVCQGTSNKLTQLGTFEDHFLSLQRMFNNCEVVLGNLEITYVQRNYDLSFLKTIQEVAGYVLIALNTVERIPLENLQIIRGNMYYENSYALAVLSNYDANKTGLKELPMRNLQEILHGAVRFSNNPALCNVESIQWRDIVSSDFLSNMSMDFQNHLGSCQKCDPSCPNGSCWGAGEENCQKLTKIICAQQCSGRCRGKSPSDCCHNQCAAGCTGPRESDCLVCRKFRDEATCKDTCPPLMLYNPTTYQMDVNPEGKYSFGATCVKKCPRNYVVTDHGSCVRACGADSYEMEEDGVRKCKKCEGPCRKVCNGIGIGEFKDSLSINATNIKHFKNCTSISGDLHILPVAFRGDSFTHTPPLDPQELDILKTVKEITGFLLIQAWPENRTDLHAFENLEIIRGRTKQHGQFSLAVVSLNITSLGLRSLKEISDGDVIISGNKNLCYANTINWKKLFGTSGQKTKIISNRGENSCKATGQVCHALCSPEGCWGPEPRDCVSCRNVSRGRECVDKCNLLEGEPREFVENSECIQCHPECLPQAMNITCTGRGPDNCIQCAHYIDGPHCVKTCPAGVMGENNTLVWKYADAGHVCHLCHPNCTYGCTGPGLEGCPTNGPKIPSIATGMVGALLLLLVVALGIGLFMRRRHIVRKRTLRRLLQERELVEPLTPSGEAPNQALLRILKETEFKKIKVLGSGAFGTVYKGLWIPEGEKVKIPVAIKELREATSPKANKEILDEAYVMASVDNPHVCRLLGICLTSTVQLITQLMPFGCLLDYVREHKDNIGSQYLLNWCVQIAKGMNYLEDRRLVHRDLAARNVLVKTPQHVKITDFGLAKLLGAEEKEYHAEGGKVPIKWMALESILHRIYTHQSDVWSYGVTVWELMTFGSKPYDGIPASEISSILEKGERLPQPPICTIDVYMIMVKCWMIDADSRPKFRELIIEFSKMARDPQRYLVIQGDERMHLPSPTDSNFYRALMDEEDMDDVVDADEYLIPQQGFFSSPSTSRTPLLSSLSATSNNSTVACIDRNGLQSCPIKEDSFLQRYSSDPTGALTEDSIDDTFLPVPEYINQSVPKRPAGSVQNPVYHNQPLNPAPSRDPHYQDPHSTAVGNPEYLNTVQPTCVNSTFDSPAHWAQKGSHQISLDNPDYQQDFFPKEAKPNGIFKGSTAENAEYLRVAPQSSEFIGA

Structure (SMILES) | Drug uptake (A549 [1]) | Stability [2] | Drug uptake (A549 [3]) | fraction unbound at 4 h, 1 µM [4] | IC50 [5] | IC50 [6] | inhibition [7] | inhibition [8] | IC50 [9] | inhibition [10]
O=C(CCOc1ccccc1)Nc1ccc2ncnc(Nc3cccc(Br)c3)c2c1 | 72 µM | Stable | 0.7 µM |  |  |  |  |  |  | 
COc1cc2ncnc(Nc3ccc(F)c(Cl)c3)c2cc1OCCCN1CCOCC1 [GEFITINIB] | 271 µM |  | 2.3 µM | 0.322 |  |  |  |  |  | 
O=C(COc1c(F)c(F)c(F)c(F)c1F)Nc1ccc2ncnc(Nc3cccc(Br)c3)c2c1 | 240 µM | Stable | 3.6 µM |  |  |  |  |  |  | 
Nc1ccc2ncnc(Nc3cccc(Br)c3)c2c1 | 13 µM |  | < 0.05 µM |  |  |  |  |  |  | 

The remaining lines, values ahead:

Drug uptake (A549 [1]) | Stability [2] | Drug uptake (A549 [3]) | fraction unbound at 4 h, 1 µM [4] | IC50 [5] | IC50 [6] | inhibition [7] | inhibition [8] | IC50 [9] | inhibition [10] | Structure (SMILES)
324 µM |  | 105 µM | 0.077 | 14.1 nM | 1.7 nM | 95% | 90% | 0.41 nM |  | Brc1cccc(Nc2ncnc3ccc(NCCCN4CCCCC4)cc23)c1
26 µM |  | < 0.05 µM |  |  |  |  |  |  |  | CN(C)CCC(=O)Nc1ccc2ncnc(Nc3cccc(Br)c3)c2c1
147 µM | Stable | 7.2 µM | 0.157 | 13.5 nM | 5.7 nM | 98% | 96% | 0.63 nM | inactive | O=C(CCCN1CCCCC1)Nc1ccc2ncnc(Nc3cccc(Br)c3)c2c1
< 0.05 µM |  | < 0.05 µM |  |  |  |  |  |  |  | C=CC(=O)Nc1ccc2ncnc(Nc3cccc(Br)c3)c2c1
